Results from ChEMBL document CHEMBL1134263, “Syntheses and evaluation of quinoline derivatives as novel retinoic acid receptor alpha antagonists” (Bioorg Med Chem Lett, 2001).

Key:
[1] = molecular target: T1, Retinoic acid receptor gamma (Homo sapiens) (UniProt P13631); assay: Retinoid activity at Retinoic acid receptor gamma was evaluated relative to that of All-trans retinoic acids(Mean of ATRA EC50 = 0.26 nM)
T1 sequence (whole entry): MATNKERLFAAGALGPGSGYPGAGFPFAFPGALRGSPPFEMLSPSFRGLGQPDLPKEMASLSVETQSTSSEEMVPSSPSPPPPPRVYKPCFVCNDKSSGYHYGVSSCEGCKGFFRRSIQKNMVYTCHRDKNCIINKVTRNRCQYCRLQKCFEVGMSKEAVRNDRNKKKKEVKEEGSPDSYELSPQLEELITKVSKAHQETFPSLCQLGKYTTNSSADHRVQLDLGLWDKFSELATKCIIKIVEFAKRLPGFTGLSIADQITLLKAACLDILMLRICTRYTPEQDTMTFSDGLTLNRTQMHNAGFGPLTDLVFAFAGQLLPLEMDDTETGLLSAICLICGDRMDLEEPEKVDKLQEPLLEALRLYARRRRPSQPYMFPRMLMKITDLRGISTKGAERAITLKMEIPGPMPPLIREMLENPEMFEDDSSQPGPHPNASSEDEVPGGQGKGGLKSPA
Procedure, shortened: (§1)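 Gene transcription was induced in a co-transfection transactivation assay at each RAR subtype. Full dose-response curves started from 0.1 nM. EC30 is the concentration giving 30% of the maximal observed response. The reported value is the mean of EC30/ATRA EC30. Activity was taken as not detectable when EC30 > 3000 nM.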

[2] = molecular target: T1, Retinoic acid receptor gamma (Homo sapiens); assay: In vitro binding affinity towards Retinoic acid receptor gamma evaluated relative to that of All-trans retinoic acids(Mean of ATRA IC50 = 0.42 nM); Not detectable
[3] = molecular target: T2, Retinoic acid receptor beta (Homo sapiens) (UniProt P10826); assay: In vitro binding affinity towards Retinoic acid receptor beta evaluated relative to that of All-trans retinoic acids(Mean of ATRA IC50 = 0.52 nM)
T2 sequence (whole entry): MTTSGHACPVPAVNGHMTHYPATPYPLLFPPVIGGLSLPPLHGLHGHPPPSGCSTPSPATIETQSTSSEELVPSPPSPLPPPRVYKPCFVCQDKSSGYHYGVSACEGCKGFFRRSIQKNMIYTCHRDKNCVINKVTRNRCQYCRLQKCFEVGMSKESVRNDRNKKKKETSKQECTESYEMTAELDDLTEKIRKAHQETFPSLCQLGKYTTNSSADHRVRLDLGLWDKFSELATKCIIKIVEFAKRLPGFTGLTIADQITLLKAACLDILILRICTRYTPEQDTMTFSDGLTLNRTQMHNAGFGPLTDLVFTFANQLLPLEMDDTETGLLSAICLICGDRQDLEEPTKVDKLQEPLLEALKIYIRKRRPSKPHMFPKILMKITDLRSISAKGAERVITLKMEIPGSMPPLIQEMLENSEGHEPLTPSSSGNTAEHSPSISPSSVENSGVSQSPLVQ

[4] = tested on: HL-60; assay: Agonistic activity was evaluated by HL-60 cell differentiation activity; format: functional, Homo sapiens
Procedure, shortened: (§2)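 HL-60 cell differentiation was read out as CD11b expression, used as the differentiation marker.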

[5] = molecular target: T2, Retinoic acid receptor beta (Homo sapiens); assay: Retinoid activity at Retinoic acid receptor beta was evaluated relative to that of All-trans retinoic acids(Mean of ATRA EC50 = 1.02 nM); procedure, shortened: as §1
[6] = molecular target: T3, Retinoic acid receptor alpha (Homo sapiens) (UniProt P10276); assay: Retinoid activity at Retinoic acid receptor alpha was evaluated relative to that of All-trans retinoic acids(Mean of ATRA EC50 = 1.06 nM); procedure, shortened: as §1
T3 sequence (whole entry): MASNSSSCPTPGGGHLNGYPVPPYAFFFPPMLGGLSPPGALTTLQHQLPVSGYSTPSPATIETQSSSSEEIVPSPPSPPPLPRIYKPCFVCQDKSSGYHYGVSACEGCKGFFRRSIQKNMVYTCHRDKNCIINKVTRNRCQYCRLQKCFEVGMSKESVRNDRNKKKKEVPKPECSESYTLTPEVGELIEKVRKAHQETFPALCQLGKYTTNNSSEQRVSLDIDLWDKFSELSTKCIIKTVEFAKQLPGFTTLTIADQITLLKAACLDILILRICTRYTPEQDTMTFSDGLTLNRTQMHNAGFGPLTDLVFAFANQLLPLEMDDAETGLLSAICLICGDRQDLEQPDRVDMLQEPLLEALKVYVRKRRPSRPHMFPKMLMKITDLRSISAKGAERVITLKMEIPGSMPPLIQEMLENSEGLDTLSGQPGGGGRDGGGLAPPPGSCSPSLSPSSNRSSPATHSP

[7] = molecular target: T3, Retinoic acid receptor alpha (Homo sapiens); assay: In vitro binding affinity towards Retinoic acid receptor alpha evaluated relative to that of All-trans retinoic acids(Mean of ATRA IC50 = 0.66 nM)
[8] = tested on: HL-60; assay: Agonistic activity was evaluated by HL-60 cell differentiation activity; Not detectable; format: functional, Homo sapiens; procedure, shortened: as §2
[9] = molecular target: T1, Retinoic acid receptor gamma (Homo sapiens); assay: In vitro binding affinity towards Retinoic acid receptor gamma evaluated relative to that of All-trans retinoic acids(Mean of ATRA IC50 = 0.42 nM)
[10] = tested on: HL-60; assay: Antagonistic activity was evaluated in terms of inhibition of HL-60 cell differentiation activity by ATRA (10 nM); format: functional, cell-based; settings: Homo sapiens
Procedure, shortened: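 HL-60 cells were induced to differentiate with ATRA (10 nM). Antagonism was scored as inhibition of that differentiation, read out as CD11b expression.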

[11] = molecular target: T3, Retinoic acid receptor alpha (Homo sapiens); assay: Retinoid activity at Retinoic acid receptor alpha was evaluated relative to that of All-trans retinoic acids(Mean of ATRA EC50 = 1.06 nM); Not detectable; procedure, shortened: as §1
[12] = molecular target: T4, Retinoic acid receptor alpha (Homo sapiens, UniProt P10276); assay: Antagonistic activity was evaluated in terms of inhibition of Retinoic acid receptor alpha transactivation by ATRA (50 nM); format: functional
T4 sequence (P10276 whole entry): T3 sequence (whole entry)

[13] = molecular target: T5, Retinoic acid receptor beta (Homo sapiens, UniProt P10826); assay: Antagonistic activity was evaluated in terms of inhibition of Retinoic acid receptor beta transactivation by ATRA (50 nM); Not detectable; format: functional
T5 sequence (P10826 whole entry): T2 sequence (whole entry)

[14] = molecular target: T6, Retinoic acid receptor gamma (Homo sapiens, UniProt P13631); assay: Antagonistic activity was evaluated in terms of inhibition of Retinoic acid receptor gamma transactivation by ATRA (50 nM); Not detectable; format: functional
T6 sequence (P13631 whole entry): T1 sequence (whole entry)

## CC(C)c1cccc2ccc(-c3ccc(-c4ccc(C(=O)O)cc4)[nH]3)nc12
[1]
  Relative EC30: 5770
[2]
  Relative IC50: > 1000
[3]
  Relative IC50: 579
[4]
  ED30: 2500 nM
[5]
  Relative EC30: 97
[6]
  Relative EC30: 3
[7]
  Relative IC50: 5.7

## CCc1cc(-c2ccc(-c3ccc(C(=O)O)cc3)[nH]2)nc2c(C(C)C)cccc12
[8]
  ED30: >10000 nM
[9]
  Relative IC50: 22
[1]
  Relative EC30: 180
[3]
  Relative IC50: 32
[5]
  Relative EC30: 22
[6]
  Relative EC30: 2.5
[10]
  IC50: 17 nM
[7]
  Relative IC50: 0.7

## COc1cc(-c2ccc(-c3ccc(C(=O)O)cc3)[nH]2)nc2c(C(C)C)cccc12
[8]
  ED30: >10000 nM
[11]
  Relative EC30: > 3000
[9]
  Relative IC50: 834
[1]
  Relative EC30: 4460
[3]
  Relative IC50: 475
[5]
  Relative EC30: 38
[10]
  IC50: 1.6 nM
[7]
  Relative IC50: 0.8

## Cc1cc(-c2ccc(-c3ccc(C(=O)O)cc3)[nH]2)nc2c(C(C)C)cccc12
[9]
  Relative IC50: 141
[1]
  Relative EC30: 903
[3]
  Relative IC50: 71
[4]
  ED30: 100 nM
[5]
  Relative EC30: 16
[6]
  Relative EC30: 2.8
[7]
  Relative IC50: 1.7

## CC(C)c1cccc2c(Cl)cc(-c3ccc(-c4ccc(C(=O)O)cc4)[nH]3)nc12
[9]
  Relative IC50: 251
[1]
  Relative EC30: 1160
[3]
  Relative IC50: 79
[4]
  ED30: 100 nM
[5]
  Relative EC30: 17
[6]
  Relative EC30: 1.9
[7]
  Relative IC50: 1.3

## CC(C)c1cccc2c(-c3ccccc3)cc(-c3ccc(-c4ccc(C(=O)O)cc4)[nH]3)nc12
[8]
  ED30: >10000 nM
[11]
  Relative EC30: > 3000
[9]
  Relative IC50: 432
[1]
  Relative EC30: > 3000
[3]
  Relative IC50: 535
[12]
  IC50: 31.2 nM
[13]
  IC50: > 3000 nM
[10]
  IC50: 6.4 nM
[7]
  Relative IC50: 1.8
[14]
  IC50: > 3000 nM
